From ChEMBL document CHEMBL1156300, “Identification of pyridazino[4,5-b]indolizines as selective PDE4B inhibitors” (Bioorg Med Chem Lett, 2010)

Assays:
[1] = biological target: T1, 3',5'-cyclic-AMP phosphodiesterase 4D (Homo sapiens, UniProt Q08499); test: Displacement of [methyl-3H]rolipram from PDE4D4 expressed in CHO cells after 1 hr by scintillation counting; format: cell-based
[2] = biological target: T2, 3',5'-cyclic-AMP phosphodiesterase 4B (Homo sapiens, UniProt Q07343); test: Inhibition of PDE4B3 expressed in CHO cells assessed as isoproterenol-induced [125I]cAMP accumulation after 15 mins by scintillation counting; format: cell-based
T2 sequence (Q07343 whole entry): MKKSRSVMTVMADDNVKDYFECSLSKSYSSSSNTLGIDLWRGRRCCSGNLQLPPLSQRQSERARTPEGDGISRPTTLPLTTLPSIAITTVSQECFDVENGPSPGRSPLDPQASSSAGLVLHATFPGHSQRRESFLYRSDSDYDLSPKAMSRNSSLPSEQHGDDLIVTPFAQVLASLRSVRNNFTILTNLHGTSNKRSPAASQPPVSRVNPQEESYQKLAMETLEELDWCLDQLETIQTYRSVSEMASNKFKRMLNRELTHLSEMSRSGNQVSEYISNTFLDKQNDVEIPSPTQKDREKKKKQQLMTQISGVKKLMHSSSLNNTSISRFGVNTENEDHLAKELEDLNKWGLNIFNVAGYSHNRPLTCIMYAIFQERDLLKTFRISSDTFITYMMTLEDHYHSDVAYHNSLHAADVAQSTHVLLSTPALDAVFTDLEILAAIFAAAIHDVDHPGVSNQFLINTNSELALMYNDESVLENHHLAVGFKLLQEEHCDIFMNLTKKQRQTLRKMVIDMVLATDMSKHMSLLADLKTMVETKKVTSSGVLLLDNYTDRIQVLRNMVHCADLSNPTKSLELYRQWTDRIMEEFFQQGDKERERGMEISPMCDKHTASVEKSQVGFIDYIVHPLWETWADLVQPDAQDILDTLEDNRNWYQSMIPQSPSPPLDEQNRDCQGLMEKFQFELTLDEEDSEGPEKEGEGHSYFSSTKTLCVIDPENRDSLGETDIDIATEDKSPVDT

[3] = biological target: T1, 3',5'-cyclic-AMP phosphodiesterase 4D; test: Inhibition of PDE4D4 expressed in CHO cells assessed as isoproterenol-induced [125I]cAMP accumulation after 15 mins by scintillation counting; format: cell-based
[4] = biological target: T2, 3',5'-cyclic-AMP phosphodiesterase 4B; test: Displacement of [methyl-3H]rolipram from PDE4B3 expressed in CHO cells after 1 hr by scintillation counting; format: cell-based
[5] = Selectivity ratio Ki for PDE4D4 to Ki for PDE4B3
How it was run: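 Ki ratio, PDE4D over PDE4B, from [3H]-rolipram displacement in CHO lysates expressing PDE4D4 or PDE4B3 (2.5 nM radioligand, 30 °C for 1 h, Cheng–Prusoff Ki).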

[6] = Inhibition of PDE1
[7] = Selectivity ratio of IC50 for PDE4C to IC50 for PDE4B3
[8] = Inhibition of PDE2
[9] = Inhibition of PDE3
[10] = Inhibition of PDE5
[11] = Inhibition of PDE6
[12] = biological target: Voltage-gated inwardly rectifying potassium channel KCNH2 (Homo sapiens, UniProt Q12809); test: Inhibition of human ERG
Chain of Voltage-gated inwardly rectifying potassium channel KCNH2 (Q12809 whole entry): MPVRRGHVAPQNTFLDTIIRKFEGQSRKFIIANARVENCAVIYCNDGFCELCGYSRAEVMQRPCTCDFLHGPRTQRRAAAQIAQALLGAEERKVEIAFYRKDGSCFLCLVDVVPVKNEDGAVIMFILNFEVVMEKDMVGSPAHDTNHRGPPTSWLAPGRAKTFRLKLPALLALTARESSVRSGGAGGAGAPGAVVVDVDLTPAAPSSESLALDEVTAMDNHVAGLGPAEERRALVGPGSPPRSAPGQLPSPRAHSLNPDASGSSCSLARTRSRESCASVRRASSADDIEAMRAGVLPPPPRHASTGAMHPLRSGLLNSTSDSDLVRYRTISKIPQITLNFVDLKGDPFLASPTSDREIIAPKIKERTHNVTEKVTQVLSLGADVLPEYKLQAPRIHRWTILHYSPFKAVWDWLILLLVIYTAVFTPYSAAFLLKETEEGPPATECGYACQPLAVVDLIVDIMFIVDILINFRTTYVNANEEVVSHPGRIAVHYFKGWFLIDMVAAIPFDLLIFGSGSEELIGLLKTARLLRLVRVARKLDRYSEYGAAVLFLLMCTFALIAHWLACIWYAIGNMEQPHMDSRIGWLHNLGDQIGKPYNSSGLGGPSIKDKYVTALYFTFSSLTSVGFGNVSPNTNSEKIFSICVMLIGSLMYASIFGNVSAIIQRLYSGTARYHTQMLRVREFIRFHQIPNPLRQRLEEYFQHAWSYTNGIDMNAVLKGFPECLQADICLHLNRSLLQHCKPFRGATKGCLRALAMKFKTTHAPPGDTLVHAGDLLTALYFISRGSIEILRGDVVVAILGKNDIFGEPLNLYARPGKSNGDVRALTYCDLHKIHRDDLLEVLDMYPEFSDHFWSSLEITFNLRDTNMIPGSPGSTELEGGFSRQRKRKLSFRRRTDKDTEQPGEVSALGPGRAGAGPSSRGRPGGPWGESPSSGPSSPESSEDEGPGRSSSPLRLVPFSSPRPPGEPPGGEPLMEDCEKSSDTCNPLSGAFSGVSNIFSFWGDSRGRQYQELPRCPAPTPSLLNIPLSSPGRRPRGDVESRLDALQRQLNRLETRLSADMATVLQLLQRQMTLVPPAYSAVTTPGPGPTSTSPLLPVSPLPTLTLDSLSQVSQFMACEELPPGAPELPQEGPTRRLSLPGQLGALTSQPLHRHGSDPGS

[13] = Selectivity ratio of IC50 for PDE4A to IC50 for PDE4B3

T1 sequence (Q08499 whole entry): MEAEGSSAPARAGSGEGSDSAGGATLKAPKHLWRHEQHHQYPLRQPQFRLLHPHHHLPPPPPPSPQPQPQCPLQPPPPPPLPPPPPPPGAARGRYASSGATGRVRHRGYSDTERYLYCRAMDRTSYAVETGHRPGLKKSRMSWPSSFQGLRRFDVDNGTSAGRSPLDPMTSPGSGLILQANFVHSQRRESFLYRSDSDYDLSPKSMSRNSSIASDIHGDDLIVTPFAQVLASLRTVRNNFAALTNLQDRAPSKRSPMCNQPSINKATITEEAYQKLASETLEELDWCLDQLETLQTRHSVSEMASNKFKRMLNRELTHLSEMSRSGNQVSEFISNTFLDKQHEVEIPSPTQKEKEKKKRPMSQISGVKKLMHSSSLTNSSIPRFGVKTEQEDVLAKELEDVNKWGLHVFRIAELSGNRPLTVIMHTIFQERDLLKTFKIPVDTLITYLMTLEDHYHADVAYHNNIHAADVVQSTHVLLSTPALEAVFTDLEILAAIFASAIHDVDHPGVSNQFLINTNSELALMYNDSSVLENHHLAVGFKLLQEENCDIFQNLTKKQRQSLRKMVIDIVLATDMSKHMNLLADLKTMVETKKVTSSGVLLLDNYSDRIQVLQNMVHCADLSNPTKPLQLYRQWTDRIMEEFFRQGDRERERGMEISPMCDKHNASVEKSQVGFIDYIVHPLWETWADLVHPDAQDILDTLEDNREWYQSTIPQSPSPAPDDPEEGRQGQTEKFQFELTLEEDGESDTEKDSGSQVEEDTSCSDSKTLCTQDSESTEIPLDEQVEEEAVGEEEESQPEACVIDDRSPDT

Row | SMILES | Ki [1] | Ki [4] | Ratio Ki [5] | also measured
1 | c1ccc(-c2nnc(NCCCN3CCN(c4ncccn4)CC3)c3cc4ccccn4c23)cc1 | 59 µM | 2.6 µM | 23 | IC50 [2]: 13.2 µM; IC50 [3]: > 100 µM
2 | CC(=O)N1CCN(CCCNc2nnc(-c3cccc(F)c3)c3c2cc2ccccn23)CC1 | > 100 µM | 1.9 µM | > 53 | 
3 | Clc1cccc(-c2nnc(NCCCN3CCN(c4ncccn4)CC3)c3cc4ccccn4c23)c1 | 14.2 µM | 2.01 µM | 7 | 
4 | O=C(c1ccccn1)N1CCN(CCCNc2nnc(-c3cccc(F)c3)c3c2cc2ccccn23)CC1 | 18 µM | 0.241 µM | 75 | 
5 | Cn1cccc1C(=O)N1CCN(CCCNc2nnc(-c3cccc(F)c3)c3c2cc2ccccn23)CC1 | 65 µM | 5.2 µM | 12 | 
6 | Cc1cc2c(NCCCN3CCN(C(=O)c4cccnc4)CC3)nnc(-c3cccc([N+](=O)[O-])c3)c2n1C | 15.3 µM | 0.432 µM | 35 | 
7 | Cc1cc2c(NCCCN3CCN(C(=O)c4cncs4)CC3)nnc(-c3cccc([N+](=O)[O-])c3)c2n1C | 12.7 µM | 0.222 µM | 57 | 
8 | Fc1cccc(-c2nnc(NCCCN3CCN(c4ncccn4)CC3)c3cc4ccccn4c23)c1 | 83 µM | 2.7 µM | 29 | 
9 | Cc1cc2c(NCCCN3CCN(C(=O)c4ccnnc4)CC3)nnc(-c3cccc([N+](=O)[O-])c3)c2n1C | 51.2 µM | 4.44 µM | 12 | 
10 | Cc1cc2c(NCCCN3CCN(C(=O)c4ccncc4)CC3)nnc(-c3cccc([N+](=O)[O-])c3)c2n1C | > 100 µM | 52.2 µM | > 2 | 
11 | Cc1cc2c(NCCCN3CCN(C(=O)c4ccccn4)CC3)nnc(-c3cccc([N+](=O)[O-])c3)c2n1C | 11.5 µM | 0.238 µM | 48 | 
12 | O=C(c1cccnc1)N1CCN(CCCNc2nnc(-c3cccc(F)c3)c3c2cc2ccccn23)CC1 | 19 µM | 0.413 µM | 46 | 
13 | O=C(c1cnccn1)N1CCN(CCCNc2nnc(-c3cccc([N+](=O)[O-])c3)c3c2cc2ccccn23)CC1 | 0.147 µM | 0.0056 µM | 26 | IC50 [6]: > 10 µM; Ratio IC50 [7]: > 5; IC50 [8]: > 10 µM; IC50 [2]: 0.389 µM; IC50 [9]: > 10 µM; IC50 [10]: > 10 µM; IC50 [3]: 4.9 µM; IC50 [11]: > 10 µM; inhibition (INH) [12]: Active; Ratio IC50 [13]: > 5
14 | Cc1cc2c(NCCCN3CCN(C(=O)c4ncccn4)CC3)nnc(-c3cccc([N+](=O)[O-])c3)c2n1C | > 100 µM | 1 µM | > 100 | 
15 | O=C(c1cnccn1)N1CCN(CCCNc2nnc(-c3ccccc3)c3c2cc2ccccn23)CC1 | 8.37 µM | 0.041 µM | 205 | IC50 [2]: 6.7 µM; IC50 [3]: > 100 µM
16 | Cc1cc2c(NCCCN3CCN(C(=O)c4cnccn4)CC3)nnc(-c3cccc([N+](=O)[O-])c3)c2n1C | 4.44 µM | 0.077 µM | 58 | 
17 | O=[N+]([O-])c1cccc(-c2nnc(NCCCN3CCN(c4ncccn4)CC3)c3cc4ccccn4c23)c1 | 2.4 µM | 0.21 µM | 11 | 
18 | Cc1cccc(-c2nnc(NCCCN3CCN(c4ncccn4)CC3)c3cc4ccccn4c23)c1 | 54.4 µM | 4.3 µM | 13 | 
19 | CCC(=O)N1CCN(CCCNc2nnc(-c3cccc(F)c3)c3c2cc2ccccn23)CC1 | > 100 µM | 4.9 µM | > 20 | 
20 | Brc1cccc(-c2nnc(NCCCN3CCN(c4ncccn4)CC3)c3cc4ccccn4c23)c1 | 17.5 µM | 1.44 µM | 12 | 
21 | N#Cc1cccc(-c2nnc(NCCCN3CCN(c4ncccn4)CC3)c3cc4ccccn4c23)c1 | 3.35 µM | 1.03 µM | 3 | 
22 | O=C(c1ccccc1)N1CCN(CCCNc2nnc(-c3cccc(F)c3)c3c2cc2ccccn23)CC1 | 22.2 µM | 2.7 µM | 8 | 
23 | Cc1cc2c(NCCCN3CCN(C(=O)c4csnn4)CC3)nnc(-c3cccc([N+](=O)[O-])c3)c2n1C | 48.6 µM | 0.977 µM | 50 | 
24 | O=C(C1CCCC1)N1CCN(CCCNc2nnc(-c3cccc(F)c3)c3c2cc2ccccn23)CC1 | 61 µM | 14 µM | 4 | 
25 | Cc1cc2c(NCCCN3CCN(C(=O)c4ccno4)CC3)nnc(-c3cccc([N+](=O)[O-])c3)c2n1C | > 100 µM | 5.08 µM | > 20 | 
